Measurements as given in publication PMC9890135 (Molecular Cancer Therapeutics, 2022).

Key:
peripheral leukocytes = assay: Peripheral immunocytes by flow cytometry in MC38 tumor-bearing mice; type: in vivo; conditions: 7 days, XL092 30 mg/kg
Procedure, shortened: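 Female C57BL/6 mice (5–6 weeks) inoculated s.c. with 1 × 10^6 MC38 cells, randomised at ~200 mm3. […] single-cell suspensions surface-stained with a lineage panel plus fixable viability dye. Medians compared by Mann–Whitney U.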

VEGFR2 = VEGFR2 (Mus musculus, UniProt P35918); type: in vivo, mice; conditions: lung
Procedure, shortened: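 Hs 746T tumour-bearing mice received single oral doses (30 or 100 mg/kg; n = 5 pooled) or vehicle (n = 6 pooled). Then hVEGF (10 μg i.v.) 3.5 h later, 30 min before sacrifice. Lung homogenate immunoprecipitated overnight with anti-VEGFR2 on Protein A magnetic beads; Western for phospho- and total VEGFR2, infrared imaging. 100 mg/kg group also sampled every 12 h to 48 h.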

[1] = tested on: human xenograft murine models; assay: Murine xenograft models overall; type: in vivo, mice; conditions: after 14 days of daily 10 mg/kg treatments
Procedure, shortened: (§1)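 Human tumour cells inoculated into the rear flank. Mice randomised at mean volumes of ~200 mm3 (Hs 746T), ~120 mm3 (MDA-MB-231), ~100 mm3 (NCI-H441) or ~90 mm3 (SNU-5). Oral gavage once daily with test compound or vehicle. Tumour volume and body weight measured at least twice weekly. […], using mean volumes at extraction and dosing start.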

AXL = molecular target: T1, AXL (Homo sapiens, UniProt P30530); assay: Inhibition of receptor phosphorylation, ELISA, A-172 cells/GAS6; type: cell-based
T1 sequence (P30530 26-894): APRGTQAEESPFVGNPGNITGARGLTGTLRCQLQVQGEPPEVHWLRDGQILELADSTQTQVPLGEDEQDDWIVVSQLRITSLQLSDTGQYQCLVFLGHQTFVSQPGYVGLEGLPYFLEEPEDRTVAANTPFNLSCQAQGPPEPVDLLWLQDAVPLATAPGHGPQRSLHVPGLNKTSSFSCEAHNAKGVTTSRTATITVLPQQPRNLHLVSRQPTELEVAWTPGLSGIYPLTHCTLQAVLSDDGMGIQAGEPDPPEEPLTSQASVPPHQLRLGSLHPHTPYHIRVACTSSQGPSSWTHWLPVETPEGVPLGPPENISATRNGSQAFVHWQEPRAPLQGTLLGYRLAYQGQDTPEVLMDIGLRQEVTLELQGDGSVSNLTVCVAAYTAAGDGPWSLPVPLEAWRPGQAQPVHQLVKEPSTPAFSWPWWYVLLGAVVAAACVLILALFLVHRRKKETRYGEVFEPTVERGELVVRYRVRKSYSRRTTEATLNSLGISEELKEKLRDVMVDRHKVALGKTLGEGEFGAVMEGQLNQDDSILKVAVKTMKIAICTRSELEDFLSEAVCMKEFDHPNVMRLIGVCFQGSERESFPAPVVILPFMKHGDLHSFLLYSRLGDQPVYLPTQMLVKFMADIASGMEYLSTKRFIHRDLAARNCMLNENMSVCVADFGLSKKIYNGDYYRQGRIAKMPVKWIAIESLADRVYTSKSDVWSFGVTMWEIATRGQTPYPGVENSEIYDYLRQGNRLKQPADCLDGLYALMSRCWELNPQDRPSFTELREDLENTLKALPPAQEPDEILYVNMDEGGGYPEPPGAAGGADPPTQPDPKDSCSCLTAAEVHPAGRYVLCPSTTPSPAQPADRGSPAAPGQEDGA

[2] = tested on: panel of 405 protein kinases; assay: KinaseProfiler 33P radiometric kinase assay, panel; type: biochemical
Procedure, shortened: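 Radiometric 33P-phosphoryl transfer assay measuring catalytic activity of recombinant active kinase domains across the profiling panel.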

CT26 tumors = assay: CT26 syngeneic colorectal cancer survival model; type: in vivo, mice; conditions: XL092 30 mg/kg orally once a day, anti-PD-1 10 mg/kg every 3–4 days i.p.
Procedure, shortened: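 CT26 syngeneic mice randomised at ~90 mm3. Treatment: oral test compound 30 mg/kg once daily for 34 days, with or without anti-PD-1 antibody (10 mg/kg i.p. every 3–4 days for 5 weeks, diluted in sterile PBS), or vehicle. Animals sacrificed at tumour volume 2,500 mm3; survival analysed by Kaplan–Meier.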

MET [3] = molecular target: T2, MET (Homo sapiens, UniProt P08581, DEL964-1010); assay: MET phosphorylation in Hs 746T tumors in vivo; parameters: species or system mice; conditions: Hs 746T model; single dose of 100 mg/kg
[4] = Plasma protein binding, rapid equilibrium dialysis; type: in vitro ADME; conditions: mouse
Procedure, shortened: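 Rapid equilibrium dialysis against PBS at 10 μmol/L test compound, 16 h incubation, in triplicate.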

MC38 tumors = assay: MC38 syngeneic tumor model, XL092 and ICI combination studies; type: in vivo, mice; conditions: XL092 3 mg/kg orally once a day, anti-PD-1 5 mg/kg twice a week for 2 weeks i.p., 35 days
MET [5] = molecular target: T2, MET; assay: Inhibition of receptor phosphorylation, ELISA, Hs 746T cells; type: cell-based
NCI-H441 tumors = assay: NCI-H441 xenograft tumor growth; type: in vivo, mice; conditions: 21 days, oral
Procedure, shortened: as §1

Sequence of VEGFR2 (P35918 20-1345): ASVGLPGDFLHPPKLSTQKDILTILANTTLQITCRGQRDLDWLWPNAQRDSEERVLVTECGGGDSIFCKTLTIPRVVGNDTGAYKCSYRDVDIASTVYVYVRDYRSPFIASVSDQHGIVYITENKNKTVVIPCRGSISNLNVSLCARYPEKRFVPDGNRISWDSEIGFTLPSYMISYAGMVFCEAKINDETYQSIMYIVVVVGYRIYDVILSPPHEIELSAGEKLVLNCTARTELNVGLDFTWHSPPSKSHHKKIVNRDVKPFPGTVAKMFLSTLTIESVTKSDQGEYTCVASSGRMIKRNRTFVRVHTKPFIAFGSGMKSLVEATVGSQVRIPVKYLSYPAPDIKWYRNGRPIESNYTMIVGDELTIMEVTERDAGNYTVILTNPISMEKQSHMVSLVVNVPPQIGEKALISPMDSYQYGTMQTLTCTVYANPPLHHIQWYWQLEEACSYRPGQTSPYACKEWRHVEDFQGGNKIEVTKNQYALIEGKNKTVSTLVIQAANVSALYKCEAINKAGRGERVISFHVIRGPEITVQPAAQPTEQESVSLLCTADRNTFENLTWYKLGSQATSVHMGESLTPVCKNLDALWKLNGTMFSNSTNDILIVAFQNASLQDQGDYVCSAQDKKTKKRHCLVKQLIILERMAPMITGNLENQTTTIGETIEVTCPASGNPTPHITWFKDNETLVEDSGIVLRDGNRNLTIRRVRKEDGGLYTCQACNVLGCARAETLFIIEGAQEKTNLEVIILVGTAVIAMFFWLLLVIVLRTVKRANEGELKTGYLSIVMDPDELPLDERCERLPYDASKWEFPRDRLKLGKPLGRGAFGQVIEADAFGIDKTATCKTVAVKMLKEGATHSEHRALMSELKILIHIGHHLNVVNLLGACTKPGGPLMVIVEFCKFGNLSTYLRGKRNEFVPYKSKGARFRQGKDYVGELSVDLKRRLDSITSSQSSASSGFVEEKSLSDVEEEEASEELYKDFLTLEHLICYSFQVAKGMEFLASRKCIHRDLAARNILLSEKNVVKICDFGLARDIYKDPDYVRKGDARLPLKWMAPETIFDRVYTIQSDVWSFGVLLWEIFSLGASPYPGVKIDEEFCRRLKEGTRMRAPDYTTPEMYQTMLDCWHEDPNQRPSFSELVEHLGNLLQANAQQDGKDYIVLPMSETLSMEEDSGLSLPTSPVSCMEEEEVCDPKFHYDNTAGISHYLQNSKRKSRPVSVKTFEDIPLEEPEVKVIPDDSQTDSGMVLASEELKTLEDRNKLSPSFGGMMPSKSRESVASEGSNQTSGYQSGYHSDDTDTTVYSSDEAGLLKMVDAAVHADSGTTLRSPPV

## CNC(=O)c1cc2c(Oc3ccc(NC(=O)C4(C(=O)Nc5ccc(F)cc5)CC4)cc3)ccnc2cc1OC [XL092]
Peripheral leukocytes
  peripheral CD4+ T cells relative to vehicle: significant increases
Peripheral leukocytes; antibodies 5 mg/kg
  peripheral B cells relative to vehicle: significant increases
  peripheral myeloid cells relative to vehicle: significant decreases
VEGFR2; Hs 746T model, single dose of 100 mg/kg
  duration of inhibition of VEGFR2 phosphorylation: approximately 24 hours
VEGFR2; Hs 746T tumor-bearing mice, 30 mg/kg single bolus, 4 hours after treatment
  pVEGFR2 Inhibition, %: complete abolishment
[1]
  TGI (summary over several models): ≥ 70%
AXL
  IC50: 3.89 ± 1.61 nM
[2]; kinase profiling
  activity against serine or threonine kinases: No activity
[2]; single concentration of 1 μmol/L, panel of 405 protein kinases
  inhibition of additional RTKs and TKs: ≥ 70%
CT26 tumors
  survival to the end of the 34-day dosing regimen: 20%
MET [3]
  duration of inhibition of MET phosphorylation: approximately 24 hours
[4]
  fraction unbound at 16 h, 10 μmol/L: 0.003
MC38 tumors
  TGI compared with vehicle: significant TGI
MET [5]
  IC50: 25.4 ± 1.32 nM
NCI-H441 tumors; 1 mg/kg/day
  Tumor growth inhibition: 68.3%
NCI-H441 tumors; 3 mg/kg/day
  Tumor regression (%): 5.6%
NCI-H441 tumors; 10 mg/kg/day
  Tumor regression (%): 67.7%
NCI-H441 tumors; 30 mg/kg/day
  Tumor regression (%): 72.1%
NCI-H441 tumors; 60 mg/kg/day
  Tumor regression (%): 86.1%
